STAT1 act-1 = activators of IFN-gamma induced STAT1 signaling | NIH 3T3 STAT1-luciferase reporter, luminescence; 100% = IFN-gamma alone, no compound | activation (% of control), % at 5.5 µM | 2.6% of 200,000 active | AID 932;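 active = activation above the screen-wide mean activation plus 3 SD, cut at about 130% in these data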;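 note: raw ratio to IFN-gamma control signal so 100% means no change and 0% no light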
STAT3 inh = inhibitors of IL-6 induced STAT3 signaling | U3A cells, IL-6 STAT3-luciferase reporter, luminescence; host cell line lacks STAT1 | inhibition, % at 5.5 µM | 0.89% of 190,000 active;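 active = inhibition above the mean inhibition across all screened compounds plus 3 SD, cut at about 44% in these data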;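 note: 0% = DMSO only wells and 100% = 100 µM nifuroxazide control wells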
STAT3 act-1 = increases IL-6 driven STAT3 reporter signal; AID 871; 0.91% of 190,000 active; U3A cells, IL-6 STAT3-luciferase reporter, luminescence; 100% = signal with IL-6 EC80 alone; activation (% of control), % at 5.6 µM;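 active = activation above the screen-wide mean of compound activation plus 3 SD, cut at about 130% in these data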;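 note: 0% = background luminescence of wells with medium and substrate only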
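Test system: STAT3-luciferase reporter U3A cells; Detection: reporter luminescence signal; Times: 1 h compound pre-exposure, 6 h IL-6 stimulation, 37 °C; Benchmarks: IL-6-only high control; Also added: IL-6 stimulus at 33 ng/mL final.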
STAT1 inh = inhibitors of IFN-gamma induced STAT1 signaling. NIH 3T3 STAT1-luciferase reporter, luminescence. inhibition, % at 5.5 µM. 0.35% of 200,000 active. AID 920;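 active = inhibition above a set limit, the mean inhibition across all tested compounds plus 3 SD, cut at about 34% in these data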;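 note: 0% = IFN-gamma with DMSO and 100% = IFN-gamma with 300 µM nifuroxazide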
STAT3 act-2 = STAT3 activation, confirmation assay | shares compounds with STAT3 act-1 | 64% of 1,200 active | U3A STAT3-luciferase reporter, IL-6 potentiation, luminescence; U3A cells lack STAT1; 100 means same as IL-6 alone | potentiation (% of control), % at 5.7 µM;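 active = percent activation of the STAT3 luciferase reporter above a set limit taken from the earlier primary screen, cut at about 130% in these data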;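 note: 0% = background signal of medium plus substrate and 100% = median of IL-6 with DMSO wells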
NFkB act STAT3ct = activates NF-kappaB, counter-screen to STAT3 activators | shares compounds with STAT3 act-1 | human cells, NF-kappaB reporter activation | activation (% of control), % at 5.7 µM | 11% of 1,200 active | AID 1309; in the data active = activation above about 120%;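 note: reporter induced by TNF-alpha stimulation; 100% = median of stimulated DMSO wells and 0% = no signal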
STAT1 act-2 = STAT1 activation in STAT3 activator counter-screen | 13% of 1,200 active | NIH 3T3 STAT1-luciferase reporter, IFN-gamma, luminescence | activation (% of control), % at 5.7 µM | shares compounds with STAT3 act-1 | AID 1318;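 active = activation above the solvent-only control well mean plus 3 SD, set per screening run, cut at about 120% in these data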;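 note: 100% = IFN-gamma with DMSO median signal so 100% means no change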
* = called active by the depositor; x = no result given. The list is not random: actives were taken first. Their share in the collection is about 4.3%.

SMILES | STAT1 act-1 | STAT3 inh | STAT3 act-1 | STAT1 inh | STAT3 act-2 | NFkB act STAT3ct | STAT1 act-2
O=C(CSc1nnc(-c2cccs2)o1)N1CCCCC1 | 125 | -9 | 111 | -28 | x | x | x
Cc1ccc(NP(=O)(c2ccc(N(C)C)cc2NC(=O)c2cccs2)N2CCOCC2)cc1 (stereo unspecified) | 99 | -53 | 139* | 1 | 135* | 101 | 101
COc1ccc(NC(=O)c2cccnc2Nc2ccc(OC)cc2)cc1 | 94 | 26 | 80 | 6 | x | x | x
Cc1onc(-c2c(Cl)cccc2Cl)c1C(=O)NCCc1ccc(S(N)(=O)=O)cc1 | 100 | 2 | 103 | 0 | x | x | x
[O-][n+]1c2c(nc3c1-c1ccccc1C3O)CCCC2 (stereo unspecified) | 117 | 14 | 90 | -17 | x | x | x
O=C(OCC(=O)N1CCN(c2ccccc2)CC1)c1ccc[n+]([O-])c1 | 99 | 14 | 96 | 1 | x | x | x
CS(=O)(=O)N(CC(=O)N1CCCCC1)c1cccc(F)c1 | 101 | -5 | 105 | -2 | x | x | x
O=c1cc(CN2CC(O)Cc3ccc4ccccc4c32)nc2sccn12 (stereo unspecified) | 93 | 1 | 106 | 6 | x | x | x
CCN(Cc1cc(=O)n2ccsc2n1)c1cccc2ccccc12 | 99 | -1 | 99 | 1 | x | x | x
COc1ccc(CNC(=O)CSc2ccsc2[N+](=O)[O-])cc1 | 119 | -9 | 110 | -19 | x | x | x
COC(=O)c1cc(-c2ccc(OC)cc2)on1 | 99 | 5 | 100 | 0 | x | x | x
COC(=O)C(CC(=O)c1cccc(OC)c1)c1ccc(F)cc1 (stereo unspecified) | 96 | -1 | 105 | 5 | x | x | x
Brc1ccc(-c2nc3ncccn3c2NC2CCCCC2)o1 | 108 | 11 | 91 | -6 | x | x | x
O=C(CCc1nnc(Cc2ccc3c(c2)OCO3)o1)NCc1nc2ccccc2s1 | 111 | -49 | 149* | -12 | 142* | 105 | 93
O=C(NC1(C(F)(F)F)N=C(c2ccccc2)NC1=O)c1ccccc1 (stereo unspecified) | 103 | -5 | 102 | -1 | x | x | x
CCC(=O)Nc1nnc(SCc2ccccc2F)s1 | 115 | -1 | 104 | -18 | x | x | x
Cc1nc2c(-c3ccc(Cl)cc3)cnn2c2c1CCC2 | 102 | -51 | 142* | -3 | 151* | 110 | 110
Cc1ccc(NC(=S)Nc2cccc3cnccc23)cc1 | 95 | -40 | 137* | 5 | 143* | 97 | 98
COc1ccccc1-c1nnc(SCC(=O)N2CCOCC2)o1 | 124 | -60 | 151* | -26 | 159* | 106 | 106
O=C(O)C1Cc2[nH]cnc2C(c2cccc([N+](=O)[O-])c2)N1 (stereo unspecified) | 106 | -1 | 106 | -7 | x | x | x
O=C(COc1ccccc1Cl)Nc1cc(Cl)ccc1O | 96 | -74 | 166* | 2 | 161* | 100 | 94
Cc1ccc(/C=N/NC(=O)c2ccco2)s1 | 115 | -11 | 113 | -17 | x | x | x
O=C(NC(=S)N1CCCc2ccccc21)c1ccccc1 | 102 | -64 | 167* | -2 | 149* | 109 | 110
O=C(CNc1cccc2ccccc12)N/N=C/c1ccc(OC(=O)/C=C/c2ccco2)cc1 | 105 | -59 | 156* | -6 | 124 | 103 | 104
Cc1ccc(C(=O)c2cc([N+](=O)[O-])ccc2N2CCCCC2)c(C)c1 | 100 | -39 | 137* | 0 | 116 | 152* | 108
SMILES | STAT1 act-1 | STAT3 inh | STAT3 act-1 | STAT1 inh | STAT3 act-2 | NFkB act STAT3ct | STAT1 act-2
O=c1oc(-c2cccs2)nc2scc(-c3cccs3)c12 | 106 | -43 | 140* | -6 | 123 | 114 | 116
CCOC(=O)c1c2n(c3ccc(O)cc13)CCC2 | 102 | -72 | 163* | -2 | 82 | 104 | 102
Cc1ccc(-c2cc(-c3cccs3)[nH]n2)c(O)c1 | 106 | -72 | 164* | -6 | 140* | 127* | 96
CCOc1ccc2nc(SCc3ccc(OC)cc3)sc2c1 | 107 | -6 | 103 | -5 | x | x | x
COc1ccc(C2CC3(CC(C)(C)NC(=O)N3)Oc3cc(O)ccc32)cc1 (stereo unspecified) | 102 | -125 | 211* | -2 | 176* | 110 | 119
CC(C)CCNC(=O)Cc1ccccc1[N+](=O)[O-] | 91 | -47 | 150* | 10 | 128 | 102 | 96
CC(=O)c1c(-c2ccc(C)cc2)nc2c3ccccc3ccn12 | 99 | -44 | 142* | -3 | 143* | 101 | 102
COc1cc(OC)cc(C(=O)Oc2ccc(/C=N/Nc3nc4ccccc4s3)cc2OC)c1 | 121 | -51 | 148* | -23 | 151* | 97 | 155*
O=C(Nc1ccccn1)c1ccc2ccccc2n1 | 111 | -50 | 147* | -12 | 180* | 128* | 164*
Cc1cccc(C2c3[nH]c4ccccc4c3CCN2Cc2cnn(-c3ccc(F)cc3)c2)n1 (stereo unspecified) | 101 | -50 | 150* | -2 | 152* | 102 | 95
COc1ccc(C2c3[nH]c4ccccc4c3CCN2C(=O)c2cc3ncccn3n2)c(F)c1 (stereo unspecified) | 102 | -46 | 146* | -3 | 149* | 100 | 100
Cc1ccc(Sc2cnn(-c3ccccc3)c(=O)c2Cl)cc1 | 98 | -38 | 142* | 2 | 133* | 104 | 98
CCOc1cc(S(=O)(=O)N2CCC(c3nc4ccccc4s3)CC2)c(OCC)cc1S(=O)(=O)N1CCCCC1 | 108 | -6 | 105 | -9 | x | x | x
COCC(C)n1c(C)cc(C(=O)COC(=O)CN=C2NS(=O)(=O)c3ccccc32)c1C (stereo unspecified) | 102 | -3 | 104 | -3 | x | x | x
CC(=O)Nc1cc(C)nn1-c1nc2ccccc2s1 | 116 | -44 | 148* | -16 | 181* | 122* | 144*
COC(=O)c1sccc1NC(=O)c1cc2c(s1)CCCC2 | 109 | -79 | 170* | -11 | 146* | 110 | 109
c1ccc2c(-c3nc4ncccc4o3)cccc2c1 | 103 | -43 | 141* | -3 | 124 | 109 | 110
O=C(Cc1c[nH]c2ccccc12)Nc1nc2ccccc2[nH]1 | 100 | -51 | 146* | 0 | 154* | 108 | 104
CC1Cc2ccccc2N1Cc1cc(=O)n2ccsc2n1 (stereo unspecified) | 99 | -44 | 146* | 1 | 152* | 101 | 99
CCOc1ccc2nc(NC(=O)NC3CCCCC3)sc2c1 | 112 | 7 | 98 | -16 | x | x | x
CC(Cl)C(=O)c1c[nH]c2ccccc12 (stereo unspecified) | 101 | -17 | 115 | -1 | x | x | x

Screening results deposited in PubChem BioAssay by The Scripps Research Institute Molecular Screening Center.
